Reference: ChEMBL document CHEMBL1153436, “2-Pyridyl P1'-substituted symmetry-based human immunodeficiency virus protease inhibitors (A-792611 and A-790742) with potential for convenient dosing and reduced side effects” (J Med Chem, 2009)
pEC50, pIC50, pKi: −log10 of the molar value.

Columns and labels:
[1] = tested on: Rattus norvegicus; assay: Toxicity in po dosed Gunn rat assessed as hyperbilirubinemia; assay type: organism-based; conditions: in vivo
Outline: (§1)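 Gunn rats (n = 8-10 per arm) dosed orally with compound in 5% ethanol/95% propylene glycol with p-toluenesulfonic acid, together with 50 mg/kg RTV. Plasma was sampled 4 h after the first and second doses. Drug was measured by HPLC and bilirubin […]. Change in bilirubin (mg/dL) reported as mean with SD.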

[2] = tested on: Serum; assay: Drug level in Gunn rat serum at 100 mg/kg coadministered with ritonavir measured on day 1; assay type: ADME, organism-based; parameters: dose 100 mg/kg; conditions: in vivo; outline: as §1
[3] = tested on: Human immunodeficiency virus 1; assay: Antiviral activity against HIV1 bearing protease gene with A17 mutation infected in human MT4 cells after 5 days by MTT assay; assay type: functional, organism-based; conditions: Human immunodeficiency virus 1, MT4, 120 h
Outline: (§2)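 HIV-1 A17 mutant clone carrying protease mutations L10F, V32I, M46I, I47V, Q58E and I84V, generated by in vitro serial passage under LPV/RTV. EC50 was determined in MT-4 cells. Wild-type reference strain was HIV-1 pNL4-3.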

[4] = tested on: Human immunodeficiency virus 1; assay: Antiviral activity against wild-type HIV1 pNL4-3 infected in human MT4 cells after 5 days by MTT assay; assay type: functional, organism-based; conditions: Human immunodeficiency virus 1, MT4, 120 h
[5] = tested on: Rattus norvegicus; assay: Toxicity in Gunn rat assessed as unconjugated-bilirubin level at 100 mg/kg coadministered with ritonavir measured on day 2; assay type: organism-based; parameters: dose 100 mg/kg; conditions: in vivo; outline: as §1
[6] = tested on: Human immunodeficiency virus 1; assay: Antiviral activity against wild-type HIV1 pNL4-3 infected in human MT4 cells after 5 days by MTT assay in presence of 50% human serum; assay type: functional, organism-based; conditions: Human immunodeficiency virus 1, MT4, 120 h
[7] = tested on: Human immunodeficiency virus 1; assay: Fold resistance, ratio of EC50 for HIV1 bearing protease gene with A17 mutation to EC50 for wild-type HIV1 pNL4-3; assay type: functional; outline: as §2
[8] = tested on: Rattus norvegicus; assay: Toxicity in Gunn rat assessed as unconjugated-bilirubin level at 100 mg/kg coadministered with ritonavir measured on day 1; assay type: organism-based; parameters: dose 100 mg/kg; conditions: in vivo; outline: as §1
[9] = tested on: Serum; assay: Drug level in Gunn rat serum at 100 mg/kg coadministered with ritonavir measured on day 2; assay type: ADME, organism-based; parameters: dose 100 mg/kg; conditions: in vivo; outline: as §1
[10] = Oral bioavailability in Sprague-Dawley rat at 5 mg/kg; assay type: ADME, organism-based; conditions: in vivo
Outline: (§3)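 Male Sprague-Dawley-derived rats (n = 3) dosed iv or by oral gavage with 5 mg/mL solutions in 5% dextrose containing 20% ethanol, 30% propylene glycol and methanesulfonic acid equivalents. Plasma was sampled at 10 time points over 8 h, extracted into ethyl acetate/hexane and analysed by reversed-phase HPLC with internal standard. AUC in µg·h/mL.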

[11] = molecular target: Cytochrome P450 2C19 (Homo sapiens, UniProt P33261); assay: Inhibition of CYP2C19 assessed as S-mephenytion hydroxylation; assay type: ADME
Outline: (§4)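 CYP inhibition in vitro, with probe reactions of phenacetin O-deethylation (CYP1A2), tolbutamide hydroxylation (CYP2C9), S-mephenytoin hydroxylation (CYP2C19) and dextromethorphan O-demethylation (CYP2D6). Reported as IC50 in µM.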

[12] = molecular target: Cathepsin D (Homo sapiens, UniProt P07339); assay: Inhibition of cathepsin D
[13] = Protein binding in human plasma by equilibrium dialysis; assay type: ADME, cell-free; conditions: read-out: PB (converted)
Outline: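 Percentage bound in human plasma, determined by equilibrium dialysis.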

[14] = tested on: Rattus norvegicus; assay: Toxicity in Gunn rat assessed as unconjugated-bilirubin level at 125 mg/kg coadministered with ritonavir measured on day 1; assay type: organism-based; parameters: dose 125 mg/kg; conditions: in vivo; outline: as §1
[15] = tested on: Human immunodeficiency virus 1; assay: Antiviral activity against HIV1 bearing protease gene with B26 mutation infected in human MT4 cells after 5 days by MTT assay; assay type: functional, organism-based; conditions: Human immunodeficiency virus 1, MT4, 120 h
[16] = Cmax in dog at 5 mg/kg, po coadministered with 2.5 mg/kg ritonavir; assay type: ADME, organism-based, Canis lupus familiaris; parameters: dose 5 mg/kg, route oral; conditions: in vivo
Outline: (§5)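 Male and female beagle dogs (n = 3) given oral gavage doses formulated as 5 mg/mL solutions in 5% dextrose with 20% ethanol, 30% propylene glycol and methanesulfonic acid, alone or with RTV (2.5 or 5 mg/kg). Plasma was taken at 12 time points over 12 h, extracted with ethyl acetate/hexane and analysed by reversed-phase HPLC with internal standard. AUC in µg·h/mL; Cmax and C12h in µg/mL.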

[17] = Cmax in dog at 5 mg/kg, po; assay type: ADME, organism-based, Canis lupus familiaris; parameters: dose 5 mg/kg, route oral; conditions: in vivo; outline: as §5
[18] = Concentration of drug after 12 hrs in dog at 5 mg/kg, po coadministered with 5 mg/kg ritonavir; assay type: ADME, organism-based, Canis lupus familiaris; conditions: in vivo, read-out: Drug uptake; outline: as §5
[19] = Clearance in Sprague-Dawley rat at 5 mg/kg, iv; assay type: ADME, organism-based; parameters: dose 5 mg/kg, route intravenous; conditions: in vivo; outline: as §3
[20] = tested on: Rattus norvegicus; assay: Toxicity in Gunn rat assessed as unconjugated-bilirubin level at 125 mg/kg coadministered with ritonavir measured on day 2; conditions: in vivo
[21] = molecular target: T1, Renin (Homo sapiens, UniProt P00797); assay: Inhibition of renin
T1 sequence (P00797 whole entry): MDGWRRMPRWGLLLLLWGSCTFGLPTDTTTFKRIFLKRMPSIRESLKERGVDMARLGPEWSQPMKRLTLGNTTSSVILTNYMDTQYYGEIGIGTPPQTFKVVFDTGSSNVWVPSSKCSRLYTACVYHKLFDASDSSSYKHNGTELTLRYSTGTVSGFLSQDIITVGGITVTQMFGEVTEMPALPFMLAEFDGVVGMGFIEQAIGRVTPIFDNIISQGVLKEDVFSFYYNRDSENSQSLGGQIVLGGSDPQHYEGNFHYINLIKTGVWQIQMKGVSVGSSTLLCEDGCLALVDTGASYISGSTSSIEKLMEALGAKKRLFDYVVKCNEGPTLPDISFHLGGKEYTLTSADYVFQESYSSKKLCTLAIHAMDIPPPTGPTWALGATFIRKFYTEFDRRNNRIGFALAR

[22] = Solubility at pH 7.4; assay type: physicochemical; conditions: buffer
Outline: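 Solubility measured in µg/mL at pH 7.4 and 25 °C.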

[23] = AUC in dog at 5 mg/kg, po coadministered with 2.5 mg/kg ritonavir; assay type: ADME, organism-based, Canis lupus familiaris; conditions: plasma; outline: as §5
[24] = Half life in Sprague-Dawley rat at 5 mg/kg, iv; assay type: ADME, organism-based; parameters: dose 5 mg/kg, route intravenous; conditions: in vivo; outline: as §3
[25] = tested on: Human immunodeficiency virus 1; assay: Antiviral activity against HIV1 bearing protease gene with P25 mutation infected in human MT4 cells after 5 days by MTT assay; assay type: functional, organism-based; conditions: Human immunodeficiency virus 1, MT4, 120 h
[26] = molecular target: Cytochrome P450 2C9 (Homo sapiens, UniProt P11712); assay: Inhibition of CYP2C9 assessed as Tolbutamide hydroxylation; assay type: ADME; outline: as §4
[27] = AUC in dog at 5 mg/kg, po; assay type: ADME, organism-based, Canis lupus familiaris; parameters: dose 5 mg/kg, route oral; conditions: plasma; outline: as §5
[28] = Inhibition of HIV protease; parameters: species or system Human immunodeficiency virus
[29] = molecular target: Cytochrome P450 2D6 (Homo sapiens, UniProt P10635); assay: Inhibition of CYP2D6 assessed as dextromethorphan O-demethylation; assay type: ADME; outline: as §4
[30] = tested on: Serum; assay: Drug level in Gunn rat serum at 125 mg/kg coadministered with ritonavir measured on day 2; assay type: ADME, organism-based; parameters: dose 125 mg/kg; conditions: in vivo; outline: as §1
[31] = tested on: Serum; assay: Drug level in Gunn rat serum at 125 mg/kg coadministered with ritonavir measured on day 1; assay type: ADME, organism-based; parameters: dose 125 mg/kg; conditions: in vivo; outline: as §1
[32] = Concentration of drug after 12 hrs in dog at 5 mg/kg, po coadministered with 2.5 mg/kg ritonavir; assay type: ADME, organism-based, Canis lupus familiaris; conditions: in vivo, read-out: Drug uptake; outline: as §5
[33] = Cmax in dog at 5 mg/kg, po coadministered with 5 mg/kg ritonavir; assay type: ADME, organism-based, Canis lupus familiaris; parameters: dose 5 mg/kg, route oral; conditions: in vivo; outline: as §5
[34] = molecular target: T2, Cytochrome P450 1A2 (Homo sapiens, UniProt P05177); assay: Inhibition of CYP1A2 assessed as phenacetin O-deethylation; assay type: ADME; outline: as §4
T2 sequence (P05177 whole entry): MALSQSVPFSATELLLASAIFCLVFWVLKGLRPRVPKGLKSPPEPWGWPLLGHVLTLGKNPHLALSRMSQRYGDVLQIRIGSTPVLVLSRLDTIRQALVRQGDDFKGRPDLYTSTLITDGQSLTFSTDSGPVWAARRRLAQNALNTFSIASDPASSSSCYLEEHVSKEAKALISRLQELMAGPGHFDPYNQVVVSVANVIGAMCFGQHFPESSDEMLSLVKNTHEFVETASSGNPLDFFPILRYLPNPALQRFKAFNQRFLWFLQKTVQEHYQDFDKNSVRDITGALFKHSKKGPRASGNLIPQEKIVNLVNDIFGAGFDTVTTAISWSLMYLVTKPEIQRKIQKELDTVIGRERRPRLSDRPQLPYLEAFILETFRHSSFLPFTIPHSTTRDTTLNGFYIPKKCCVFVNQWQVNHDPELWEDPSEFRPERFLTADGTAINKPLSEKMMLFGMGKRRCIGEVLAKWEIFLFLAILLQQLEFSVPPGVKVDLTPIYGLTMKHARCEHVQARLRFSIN

[35] = Inhibition of human pepsin
[36] = AUC in Sprague-Dawley rat at 5 mg/kg, po; assay type: ADME, organism-based; parameters: dose 5 mg/kg, route oral; conditions: plasma; outline: as §3
[37] = AUC in Sprague-Dawley rat at 5 mg/kg, po in presence of ritonavir; assay type: ADME, organism-based; parameters: dose 5 mg/kg, route oral; conditions: plasma; outline: as §3
[38] = AUC in dog at 5 mg/kg, po coadministered with 5 mg/kg ritonavir; assay type: ADME, organism-based, Canis lupus familiaris; conditions: plasma; outline: as §5
[39] = molecular target: Cytochrome P450 3A4 (Homo sapiens, UniProt P08684); assay: Inhibition of CYP3A4 assessed as midazolam 1'- hydroxylation; assay type: ADME
Outline: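 CYP3A4 inhibition was measured as midazolam 1′-hydroxylation and expressed as Ki in nM.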

Sequence of Cathepsin D (P07339 65-162 limits assumed): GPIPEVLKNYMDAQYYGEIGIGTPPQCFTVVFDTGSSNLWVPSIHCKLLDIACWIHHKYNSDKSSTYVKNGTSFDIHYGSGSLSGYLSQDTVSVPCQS
Sequence of Cathepsin D (P07339 169-412 limits assumed): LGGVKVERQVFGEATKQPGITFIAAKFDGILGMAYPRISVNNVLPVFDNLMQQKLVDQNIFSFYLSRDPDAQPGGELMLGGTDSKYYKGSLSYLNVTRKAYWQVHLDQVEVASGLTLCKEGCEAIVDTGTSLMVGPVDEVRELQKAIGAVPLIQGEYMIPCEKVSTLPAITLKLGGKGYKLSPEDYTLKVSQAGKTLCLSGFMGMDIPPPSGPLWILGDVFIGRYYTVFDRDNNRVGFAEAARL
Sequence of Cytochrome P450 2C19 (P33261 whole entry): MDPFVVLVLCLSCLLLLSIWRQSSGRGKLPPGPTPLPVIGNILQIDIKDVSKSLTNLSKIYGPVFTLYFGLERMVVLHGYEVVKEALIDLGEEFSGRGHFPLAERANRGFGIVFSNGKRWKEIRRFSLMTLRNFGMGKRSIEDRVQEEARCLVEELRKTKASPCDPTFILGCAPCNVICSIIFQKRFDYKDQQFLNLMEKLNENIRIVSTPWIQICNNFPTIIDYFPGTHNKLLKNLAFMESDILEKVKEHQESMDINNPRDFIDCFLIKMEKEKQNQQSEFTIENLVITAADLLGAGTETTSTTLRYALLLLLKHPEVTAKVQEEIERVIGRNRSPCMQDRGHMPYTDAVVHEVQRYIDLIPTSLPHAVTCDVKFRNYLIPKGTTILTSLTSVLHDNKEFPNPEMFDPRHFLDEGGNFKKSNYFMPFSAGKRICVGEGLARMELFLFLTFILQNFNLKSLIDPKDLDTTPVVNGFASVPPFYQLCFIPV
Sequence of Cytochrome P450 2D6 (P10635 whole entry): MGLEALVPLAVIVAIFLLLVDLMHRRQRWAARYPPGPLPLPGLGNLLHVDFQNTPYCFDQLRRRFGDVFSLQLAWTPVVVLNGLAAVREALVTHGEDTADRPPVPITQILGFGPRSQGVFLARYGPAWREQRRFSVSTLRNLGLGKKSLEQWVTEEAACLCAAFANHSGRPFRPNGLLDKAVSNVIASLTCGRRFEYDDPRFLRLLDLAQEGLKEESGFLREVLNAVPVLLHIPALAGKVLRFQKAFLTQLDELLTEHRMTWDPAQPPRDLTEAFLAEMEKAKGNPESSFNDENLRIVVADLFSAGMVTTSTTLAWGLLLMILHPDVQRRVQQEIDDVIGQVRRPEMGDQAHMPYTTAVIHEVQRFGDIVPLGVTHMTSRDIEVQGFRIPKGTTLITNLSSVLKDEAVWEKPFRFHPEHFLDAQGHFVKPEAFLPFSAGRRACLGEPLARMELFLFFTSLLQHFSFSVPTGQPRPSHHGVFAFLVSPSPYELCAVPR
Sequence of Cytochrome P450 2C9 (P11712 whole entry): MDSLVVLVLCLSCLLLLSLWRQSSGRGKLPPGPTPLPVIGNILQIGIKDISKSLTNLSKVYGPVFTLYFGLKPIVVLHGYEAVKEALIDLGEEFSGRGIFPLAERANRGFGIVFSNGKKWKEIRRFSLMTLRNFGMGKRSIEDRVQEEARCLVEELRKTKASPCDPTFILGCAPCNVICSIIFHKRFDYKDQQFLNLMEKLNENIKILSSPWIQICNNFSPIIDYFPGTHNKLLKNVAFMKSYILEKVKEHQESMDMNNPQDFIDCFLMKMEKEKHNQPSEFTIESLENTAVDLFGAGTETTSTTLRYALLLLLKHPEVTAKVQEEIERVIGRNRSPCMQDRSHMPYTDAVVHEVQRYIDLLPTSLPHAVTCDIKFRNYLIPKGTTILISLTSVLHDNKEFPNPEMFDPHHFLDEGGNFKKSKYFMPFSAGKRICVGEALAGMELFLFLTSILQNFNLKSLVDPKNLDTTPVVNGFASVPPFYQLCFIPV
Sequence of Cytochrome P450 3A4 (P08684 whole entry): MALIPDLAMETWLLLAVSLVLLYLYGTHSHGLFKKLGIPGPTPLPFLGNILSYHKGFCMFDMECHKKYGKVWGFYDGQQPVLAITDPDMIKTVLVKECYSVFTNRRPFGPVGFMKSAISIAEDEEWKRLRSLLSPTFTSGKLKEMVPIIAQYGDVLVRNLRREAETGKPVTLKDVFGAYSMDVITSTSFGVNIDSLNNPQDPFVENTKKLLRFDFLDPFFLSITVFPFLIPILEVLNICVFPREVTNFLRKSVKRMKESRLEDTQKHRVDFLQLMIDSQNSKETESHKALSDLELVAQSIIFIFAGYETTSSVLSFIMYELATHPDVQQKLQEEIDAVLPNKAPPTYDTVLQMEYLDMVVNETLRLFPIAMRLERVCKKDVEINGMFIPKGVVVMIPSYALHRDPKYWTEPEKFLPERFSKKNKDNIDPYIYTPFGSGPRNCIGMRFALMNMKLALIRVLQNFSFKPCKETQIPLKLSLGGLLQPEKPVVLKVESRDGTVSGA

COC(=O)N[C@H](C(=O)NN(Cc1ccc(-c2ccccn2)cc1)C[C@H](O)[C@H](Cc1ccccc1)NC(=O)[C@@H](N1CCN(Cc2cccc(C)n2)C1=O)C(C)(C)C)C(C)(C)C
Activity [1]: Toxic | Drug uptake [2]: 8.87 µg/mL | pEC50 [3]: 7.77 | pEC50 [4]: 8.70 | Activity [5]: 0.685 mg/dL | pEC50 [6]: 7.52 | Ratio EC50 [7]: 9 | Activity [8]: 0.536 mg/dL | Drug uptake [9]: 8.88 µg/mL

COC(=O)N[C@H](C(=O)N[C@@H](Cc1ccc(-c2ccccn2)cc1)C[C@H](O)[C@H](Cc1ccccc1)NC(=O)[C@@H](N1CCN(Cc2ccccc2)C1=O)C(C)(C)C)C(C)(C)C
bioavailability [10]: 3.4% | pIC50 [11]: < 5.00 | pKi [12]: 5.37 | fraction unbound [13]: 0.0034 | Activity [14]: 0.144 mg/dL | pEC50 [15]: 6.85 | Cmax [16]: 3910 ng/mL | Cmax [17]: 170 ng/mL | concentration at 12 h [18]: 924 ng/mL | clearance [19]: 19.2 mL/min/kg | Activity [20]: 0.133 mg/dL | pKi [21]: < 5.40 | solubility [22]: < 0.15 µg/mL | AUC [23]: 19000 ng·h/mL | half-life [24]: 1 h | pEC50 [25]: 6.99 | pIC50 [26]: < 5.00 | AUC [27]: 210 ng·h/mL | pEC50 [3]: 7.66 | pKi [28]: 10.82 | pIC50 [29]: < 5.00 | Drug uptake [30]: 5.33 µg/mL | pEC50 [4]: 8.70 | pEC50 [6]: 7.92 | Drug uptake [31]: 2.45 µg/mL | Ratio EC50 [7]: 11 | concentration at 12 h [32]: 68 ng/mL | Cmax [33]: 5890 ng/mL | pIC50 [34]: < 5.00 | pKi [35]: 3.75 | AUC [36]: 150 ng·h/mL | AUC [37]: 3500 ng·h/mL | AUC [38]: 41900 ng·h/mL | pKi [39]: 7.74
